From PubChem BioAssay
Hits are enriched below; roughly 4% of the tested compounds scored in any of these assays.
ABHD5-PLIN5 inh – ABHD5-PLIN5 protein interaction inhibition; Q00G26+Q8WTS1; Split G. princeps luciferase complementation, luminescence, 4 h; inhibition, % at 4 µM; hit rate 0.78% among 360,000; AID 602281;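 active = inhibition above the mean inhibition across every tested compound plus 3 SD, cut at about 22% in these data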;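 note: 0% = DMSO only wells and the 100% control is not disclosed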
Mdm2-MdmX inh – disrupts the human Mdm2-MdmX interaction; O15151+Q00987; SaOS-2 split-luciferase Mdm2/MdmX complementation, luminescence; inhibition, % at 8 µM; hit rate 3% among 330,000; AID 485346;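 active = inhibition of at least 50% at 8 µM in the primary screen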
UPR CHOP act – apoptotic UPR (CHOP) activation; hit rate 0.34% among 330,000; CHO-CHOP luciferase reporter, luminescence; percent of tunicamycin response over DMSO baseline; AID 449763; activation, % at 10 µM;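 active = at 10 µM dose, activation of 40% or more, normalized to positive control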;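 note: 100% = tunicamycin at 10 µg/mL and 0% = DMSO alone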
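System: CHO-CHOP luciferase reporter cell line | Buffer or medium: F12 medium containing 10% fetal bovine serum | Doses: One dose, 10 µM in 0.5% DMSO | Times: 6 h compound exposure at 37 °C after overnight seeding | Signal: Luciferase luminescence | Read-out: % activation vs tunicamycin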
UPR XBP1 act – activators of adaptive arm of unfolded protein response (XBP1). CHO-XBP1 luciferase reporter, IRE1-XBP1 UPR activation, luminescence; percent of tunicamycin response, DMSO as zero. activation, % at 20 µM. hit rate 0.33% among 330,000. AID 463104;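 active = versus positive control, 20 µM dose yields 30% or more activation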;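 note: 100% = tunicamycin at 10 µg/mL and 0% = DMSO only wells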
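Material – CHO cell line with stable XBP1 luciferase reporter · Buffer or medium – F12 plus 10% FBS · Compound – single point, 20 µM final compound, 1% DMSO · Schedule – 16-18 h cell attachment at 37 °C, then 6 h compound exposure · Signal – Steady-Glo luminescence read · Benchmarks – high control tunicamycin 10 µg/mL final, low control DMSO vehicle only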
Exocytosis inh – lytic granule exocytosis inhibition; AID 651702; TALL-104 LAMP-1 surface exposure, flow cytometry; cells stimulated with thapsigargin and PMA; inhibition, % at 10 µM; hit rate 0.66% among 360,000;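 active = inhibition above about 55%, limit read from the data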
Mdm2-MdmX conf – human Mdm2/MdmX binding inhibition, confirmed. shares compounds with Mdm2-MdmX inh. luminescent assay. inhibition, % at 8 µM. hit rate 55% among 10,000. AID 489028; in the data active = inhibition above about 40%
FLuc counter – counter-screen for Mdm2/MdmX inhibitors: full-length luciferase; shares compounds with Mdm2-MdmX inh; SaOS-2 full-length luciferase counterscreen, luminescence; inhibition, % at 8 µM; hit rate 77% among 6,200; AID 504607;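 active = mean inhibition at 8 µM reaching about 37%, which flags the compound as non-specific, limit read from the data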;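 note: p53-null SaOS-2 cells with luciferase driven by a doxycycline-inducible promoter; compound on cells about two nights before reading with doxycycline added after day one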
ABHD5-PLIN5 conf – confirmation of human ABHD5-PLIN5 interaction inhibitors; shares compounds with ABHD5-PLIN5 inh; hit rate 67% among 2,200; inhibition, % at 4 µM; biochemical ABHD5-PLIN5 interaction, luminescence; in the data active = inhibition above about 23%;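 note: 0% = DMSO vehicle wells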
HNF4 counter – active in HNF4 split-luciferase counter-screen for ABHD5-PLIN5 inhibitors; shares compounds with ABHD5-PLIN5 inh; HNF4 dimerization, luminescence, biochemical; inhibition, % at 4 µM; hit rate 77% among 2,200;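 active = mean inhibition across replicate wells exceeding the computed hit threshold, cut at about 13% in these data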;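 note: light from luciferase halves that rejoin when HNF4 fusion proteins dimerize; 0% = DMSO only wells and the 100% control is not given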
Active calls of the source: *; nt = not tested or not shown.

SMILES	ABHD5-PLIN5 inh	Mdm2-MdmX inh	UPR CHOP act	UPR XBP1 act	Exocytosis inh	Mdm2-MdmX conf	FLuc counter	ABHD5-PLIN5 conf	HNF4 counter
CN(c1ccccc1)S(=O)(=O)c1ccc(NC(=O)c2nc(S(C)(=O)=O)ncc2Cl)cc1	78*	98*	-11	-12	31	100*	51*	91*	106*
Cc1cccn2c(=O)c3cc(C(=O)NCc4cccnc4)c(=N)n(C(C)C)c3nc12	15	-3	-1	3	-3	nt	nt	nt	nt
Cn1nnnc1Sc1ncnc2scc(-c3ccc[nH]3)c12	42*	69*	5	-3	-4	47*	29	40*	37*
COC(=O)c1ccc(Cn2c(O)c(N=NC(N)=S)c3ccccc32)o1	2	-9	-1	0	-4	nt	nt	nt	nt
Cc1ccc(NC(=O)CO/N=C/c2ccc(N(C)C)cc2)cc1	-3	9	-2	7	-1	nt	nt	nt	nt
CCOC(=O)C1=C(O)/C(=C/c2ccc(-c3ccccc3C(=O)O)o2)SC1=Nc1ccc(OC)cc1	3	nt	nt	nt	12	nt	nt	nt	nt
O=C1CCCC(O)=C1C1C2=C(CCCC2=O)Oc2ccccc21 (configuration not stated)	14	-2	-3	-2	-3	nt	nt	nt	nt
O=C(O)/C=C/c1cccc(OCc2ccccc2)c1	-8	-26	-1	2	0	nt	nt	nt	nt
COc1ccccc1C(=O)/C=C/c1ccc(N2CCCCC2)c([N+](=O)[O-])c1	37*	99*	10	4	5	37	70*	64*	67*
CCc1ccc(NC(=O)c2nc(S(=O)(=O)Cc3ccccc3)ncc2Cl)cc1	77*	99*	-11	-10	36	84*	51*	89*	89*
Cc1ccc(SCC(=O)NCc2ccccc2)cc1	3	23	5	-2	-4	nt	nt	nt	nt
COc1cccc(NC(=O)c2nc(S(C)(=O)=O)ncc2Cl)c1	53*	96*	-3	-11	14	83*	60*	77*	102*
CCCNC(=O)c1nnsc1S(=O)(=O)c1ccc(Cl)cc1	77*	96*	-5	-9	12	100*	51*	80*	108*
COc1ccc(C)c2sc(N(CCN(C)C)C(=O)/C=C/c3cccs3)nc12	35*	65*	5	-2	41	27	nt	23*	8
COc1ccc(/C=N/Nc2nc(-c3cccc(S(=O)(=O)N4CCCC4)c3)cs2)cc1OC	2	-4	2	3	-25	nt	nt	nt	nt
CN(C)CCCN(C(=O)c1ccc(S(=O)(=O)N(C)Cc2ccccc2)cc1)c1nc2cc3c(cc2s1)OCO3	24*	57*	0	1	34	31	nt	17	3
O=S(=O)(c1ccc(Cl)c(NC(=S)Nc2cccc(O)c2)c1)N1CCOCC1	6	-3	2	-1	1	nt	nt	nt	nt
CCN(CC)CCN1C(=O)/C(=C\c2ccc(Cl)c([N+](=O)[O-])c2)SC1=Nc1ccc(OC)cc1	39*	100*	24	4	93*	98*	0	27*	14*
COc1cc(NC(=O)CCCNC(=O)c2ccc(Cl)cc2)cc(OC)c1	2	-1	0	-5	-5	nt	nt	nt	nt
CCc1ccc(/C=C/C(=O)c2c(C)cc(C)[nH]c2=O)cc1	29*	72*	1	3	1	48*	31	48*	29*
O=Cc1c(NCCN2CCOCC2)c2ccccc2[nH]c1=O	6	2	2	1	0	nt	nt	nt	nt
COc1ccc(CNC(=O)c2cc3c(=O)n4ccccc4nc3n(Cc3cccnc3)c2=N)cc1	15	14	3	-1	4	nt	nt	nt	nt
O=C(NC1(O)C(=O)c2ccccc2C1=O)c1ccccc1	-30	13	-3	2	3	nt	nt	nt	nt
COc1cccc(-c2sc3ccccc3c2-c2ccc(OCCN3CCCCC3)cc2)c1	29*	95*	3	12	-2	28	nt	9	-6
CCOC(=O)CS(=O)(=O)c1nc(-c2ccccc2)cc(C(F)(F)F)n1	67*	101*	-11	-9	30	98*	0	76*	107*
SMILES	ABHD5-PLIN5 inh	Mdm2-MdmX inh	UPR CHOP act	UPR XBP1 act	Exocytosis inh	Mdm2-MdmX conf	FLuc counter	ABHD5-PLIN5 conf	HNF4 counter
CCCCCCCNC(=O)C1(CC2CC(c3ccc(Cl)cc3)=NO2)CCN(C(=O)Cc2ccc(F)cc2)CC1 (configuration not stated)	6	30	4	-1	-10	nt	nt	nt	nt
C=CC(=O)N1c2ccccc2Sc2ccc(NC(=O)OCC)cc21	30*	87*	5	-3	21	41*	35	62*	29*
Cc1cccc(CS(=O)(=O)c2ncc(Cl)c(C(=O)NCc3ccc4c(c3)OCO4)n2)c1	49*	60*	28	-7	64*	64*	16	87*	105*
O=C(O)c1ccccc1C(=O)Nc1ccccc1	-8	1	0	0	2	nt	nt	nt	nt
O=C(NC(=S)Nc1ccccc1O)c1ccc(-c2ccc(Cl)cc2)o1	8	27	-2	-2	-4	nt	nt	nt	nt
CCn1c(Cl)c(C=O)s/c1=N\S(=O)(=O)c1ccccc1	48*	100*	-11	-7	5	98*	51*	71*	105*
CNC(=O)c1nnsc1S(=O)c1ccc(Cl)cc1 (configuration not stated)	67*	98*	-11	-10	32	94*	3	85*	104*
O=C(/C=C/c1cccc(Cl)c1)c1ccc([N+](=O)[O-])o1	96*	100*	6	-8	-4	100*	51*	103*	110*
CC1CCCCN1S(=O)(=O)c1ccc(C(=O)N(CCCN(C)C)c2nc3ccc(Br)cc3s2)cc1 (configuration not stated)	24*	77*	7	25	24	33	61*	15	9
CC(OC(=O)/C=C/c1ccc2ccccc2n1)C(=O)Nc1ccc(S(N)(=O)=O)cc1 (configuration not stated)	25*	72*	-1	-3	3	49*	66*	28*	21*
COc1cccc(-n2nc(C#N)c(Cl)cc2=O)c1	29*	100*	3	-8	10	100*	51*	37*	41*
Cc1ccc(CSc2ccc(S(=O)(=O)N3CCOCC3)cn2)cc1	1	22	0	-1	4	nt	nt	nt	nt
